These results are taken from ChEMBL document CHEMBL1125169, “Trifluoromethylacetylenic alcohols as affinity labels: inactivation of estradiol dehydrogenase by a trifluoromethylacetylenic secostradiol” (J Med Chem, 1990).

The target of data set [1] is T1, 17-beta-hydroxysteroid dehydrogenase type 1 (Homo sapiens) (UniProt P14061).
T1 sequence (whole entry): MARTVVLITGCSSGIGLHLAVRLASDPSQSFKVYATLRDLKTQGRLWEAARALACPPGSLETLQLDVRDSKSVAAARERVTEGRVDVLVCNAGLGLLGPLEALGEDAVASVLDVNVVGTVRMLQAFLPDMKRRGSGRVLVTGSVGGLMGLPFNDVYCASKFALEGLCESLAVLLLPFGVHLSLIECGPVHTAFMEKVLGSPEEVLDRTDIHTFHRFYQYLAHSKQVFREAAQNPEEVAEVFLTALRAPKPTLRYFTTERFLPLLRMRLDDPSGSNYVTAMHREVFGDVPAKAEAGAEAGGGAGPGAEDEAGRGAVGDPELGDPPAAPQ
As to the kind of experiment: Tested by protection experiments to demonstrate the inactivation of estradiol dehydrogenase and the kinetic parameter Kapp was reported at a concentration of 20 uM. A digest of the protocol:
(§1)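 Inactivation of estradiol dehydrogenase with inhibitor at 20 μM, either alone or with a protecting ligand: 17β-estradiol or 17α-estradiol at 32 μM, or cofactors at 150 μM. Apparent inactivation rate constant (kapp, min⁻¹) was taken from least-squares fits of the time courses (r ≥ 0.992).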

Data set [2] has as its target T2, 17-beta-hydroxysteroid dehydrogenase type 1 (Homo sapiens, UniProt P14061).
T2 sequence (P14061 whole entry): T1 sequence (whole entry)
In words: Tested by protection experiments to demonstrate the inactivation of estradiol dehydrogenase and the kinetic parameter Ki app was reported at a concentration of 20 uM. The conditions noted are these: read-out: Ki app. A digest of the protocol:
as §1

Data set [3] can be described thus: The limiting half life time was reported. A digest of the protocol: (§2)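 Time-dependent inactivation of estradiol dehydrogenase was run at several inhibitor concentrations without NAD⁺, in 1 M carbonate buffer (pH 9.2) with glycerol omitted. Points are the mean of three experiments (two at 80 μM). Pseudo-first-order inactivation kinetics gave Ki and limiting t1/2.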

In data set [4] the target is T1, 17-beta-hydroxysteroid dehydrogenase type 1 (Homo sapiens). As to the kind of experiment: Tested by protection experiments to demonstrate the inactivation of estradiol dehydrogenase and the kinetic parameter Kapp was reported at a concentration of 150 uM. A digest of the protocol:
as §1

For data set [5], the target named is T2, 17-beta-hydroxysteroid dehydrogenase type 1. In words: Tested for time-dependent inactivation of the enzyme that followed pseudo- first- order kinetics in the absence of NAD+ and the Ki values were reported. A digest of the protocol: as §2
Substrate in data set [6]: C#CC(O)[C@@]1(C)CCC2c3ccc(O)cc3CCC2C1

For `C[C@]12CC[C@@H]3c4ccc(O)cc4CC[C@H]3[C@@H]1CC[C@H]2O`, in data set [1], the K app was 0.01 min⁻¹.

Turning to `C#CC(=O)[C@@]1(C)CCC2c3ccc(O)cc3CCC2C1` (stereo not given in full), in data set [2], the Ki stood at 2.8 µM.

`C[C@]12CC[C@@H]3c4ccc(O)cc4CC[C@H]3[C@@H]1CC[C@@H]2O`: the K app in data set [1] turned out to be 0.013 min⁻¹. As to `NC(=O)C1=CN(C2OC(COP(=O)(O)OP(=O)(O)OC[C@H]3O[C@@H](n4cnc5c(N)ncnc54)[C@H](O)[C@@H]3O)[C@H](O)[C@@H]2O)C=CC1` (stereo not given in full), the K app in data set [1] came out at 0.025 min⁻¹. Molecule `NC(=O)c1ccc[n+]([C@@H]2O[C@H](COP(=O)([O-])OP(=O)(O)OC[C@H]3O[C@@H](n4cnc5c(N)ncnc54)[C@H](O)[C@@H]3O)[C@@H](O)[C@H]2O)c1` gave a K app in data set [1] of 0.013 min⁻¹. In data set [3], `C[C@]1(C(O)C#CC(F)(F)F)CCC2c3ccc(O)cc3CCC2C1` (stereo not given in full) displayed a half-life of 7 min. Besides, the K app turned out to be 0.014 min⁻¹ in data set [4] and 0.026 min⁻¹ in data set [1]. The molecule further had a Ki in data set [5] of 59 µM. Molecule `C[C@@]1(C(O)C#CC(F)(F)F)CCC2c3ccc(O)cc3CCC2C1` (single isomer, unassigned) had a half-life in data set [3] of 8 min. Further, the K app in data set [4] came to 0.011 min⁻¹; in data set [1], 0.021 min⁻¹. The Ki in data set [5] was found to be 65 µM.

In data set [1], `C[C@]12CC[C@@H]3c4ccc(O)cc4CC[C@H]3[C@@H]1CC[C@@H]2O.NC(=O)C1=CN([C@@H]2O[C@H](COP(=O)(O)OP(=O)(O)OC[C@H]3O[C@@H](n4cnc5c(N)ncnc54)[C@H](O)[C@@H]3O)[C@@H](O)[C@H]2O)C=CC1` gave a K app of 0.013 min⁻¹.

B1: 17-beta-hydroxysteroid dehydrogenase type 1 (Homo sapiens), P14061 (protein)
chain: T1 sequence (whole entry)
Turning to B1, the Km in data set [6] is 79 µM.
